Source: PubChem (several laboratories)
The list is not random: actives were taken first. Their share in the collection is about 1.1%.
JMJD2C inh – blocks human GASC-1 demethylase activity | AID 2099 | GST-JMJD2C(1-420) H3K9me3 demethylation, DELFIA europium | hit rate 0.069% among 330,000 | Q9H3R0 | inhibition, % at 2.35 µM;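 active = more than half of a compound's replicate wells show inhibition beyond 50%, single wells judged on their own value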;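 note: signal counts dimethyl H3K9 product captured on neutravidin plate; 0% = median of DMSO wells and 100% = 0.3 times that DMSO median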
Arrestin-AP2 inh – blocks beta-arrestin peptide binding to AP2 adaptin; FITC-arrestin peptide / GST-AP2 beads, flow cytometry; AP2 beta2 appendage carries R879A mutation; inhibition, % at 10 µM; hit rate 0.31% among 340,000; AID 504490;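 active = inhibition above a set limit, near 3 SD of compounds lacking own fluorescence, cut at about 54% in these data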;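 note: plate controls were DMSO wells for no effect and 5 µM unlabelled arrestin peptide for full effect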
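System: GST-tagged AP2 beta2-adaptin appendage (R879A) on 4 µm glutathione beads / Reagent: FITC-arrestin peptide, 50 nM / Detection: HyperCyt-sampled flow cytometry, FL1 channel, ex 488/em 535 nm / Timing: 12 min plus 1 h, RT / Buffer or medium: PBS plus Tween 20 (0.05%) and BSA (0.1%)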
FAS-TE inh – blocks the thioesterase domain of human fatty acid synthase | P49327 | recombinant FAS-TE, OMFH fluorogenic substrate, fluorescence endpoint | inhibition, % at 15 µM | hit rate 0.67% among 360,000 | AID 602261;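 active = compounds whose normalised, plate-corrected inhibition of enzyme fluorescence in the single-dose primary screen is 50% or more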;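 note: 0% = DMSO with enzyme and 100% = substrate without enzyme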
SENP1 FRET inh – SENP1 (human) catalytic domain inhibition; Q9P0U3; recombinant SENP1 catalytic domain, CyPet-SUMO1-YPet FRET cleavage; inhibition, % at 10 µM; hit rate 0.21% among 360,000; AID 624204;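 active = inhibition at least 30% at 10 µM, raw YFP signal under a set limit, fluorescence ratio 0.5 to 1.5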;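 note: 0% = enzyme with DMSO and 100% = no enzyme wells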
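material = recombinant human SENP1 catalytic domain, His6-tagged | quantity = 20 pM enzyme | reagent = 25 nM SUMO1 FRET substrate | compound dosing = 10 µM single point, 0.5% DMSO | timing = 50 min enzyme reaction, room temperature, light-protected | detection = FRET, CFP and YFP emission | control set = no-enzyme low, enzyme-DMSO high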
FAS-TE inh conf – confirmation of human fatty acid synthase thioesterase inhibitors; recombinant FAS-TE, OMFH fluorogenic substrate, fluorescence; shares compounds with FAS-TE inh; hit rate 45% among 2,300; inhibition, % at 15 µM;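 active = compounds inhibiting the enzyme by at least 50% at 15 µM in any one of the replicates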;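 note: 0% = enzyme with DMSO only and 100% = wells lacking enzyme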
* hit, by the source's call.

What do the screens show for `COc1ccc(/C=N/NC(=S)Nc2ccccc2)cc1COc1ccc(F)cc1F`?
JMJD2C inh: -0.3; Arrestin-AP2 inh: -8.8; FAS-TE inh: 12.7; SENP1 FRET inh: 0.5

How did NS(=O)(=O)c1ccc(NC(=O)CNC(=O)c2ccc3c(c2)OCO3)cc1 do in these assays?
JMJD2C inh: 18.5; Arrestin-AP2 inh: -2.4; FAS-TE inh: -7.5; SENP1 FRET inh: -1.4

How did N=c1c(S(=O)(=O)c2ccc(Cl)cc2)cc2c(=O)n3ccccc3nc2n1C1CCCC1 do in these assays?
JMJD2C inh: 2.4; Arrestin-AP2 inh: 4.2; FAS-TE inh: 65.4*; SENP1 FRET inh: -32.2; FAS-TE inh conf: 3.5

Results for Cc1cc(C)c(NC(=O)CSCc2c(C)noc2C)c(C)c1 ?
JMJD2C inh: 2.1; Arrestin-AP2 inh: -0.5; FAS-TE inh: -5.0; SENP1 FRET inh: 1.2

Results for CCOC(=O)N=Nc1c2ccccc2c2nc3no[nH]c3nc12 ?
JMJD2C inh: -35.6; Arrestin-AP2 inh: 23.3; FAS-TE inh: 87.1*; SENP1 FRET inh: 1.8; FAS-TE inh conf: 42.7*

Results for Cc1cccc(OC(=O)Nc2ccc(C(=O)O)c(O)c2)c1 ?
FAS-TE inh: -3.3; SENP1 FRET inh: 2.8

What do the screens show for `COc1nccnc1NS(=O)(=O)c1ccc(N=Cc2c(C)[nH]n(-c3ccc(Cl)cc3)c2=O)cc1`?
JMJD2C inh: -0.8

Results for Cc1ccccc1CN1CCC(Oc2ccc(C(=O)N3CCCC3)cc2)CC1 ?
JMJD2C inh: -4.7; Arrestin-AP2 inh: -5.1; FAS-TE inh: -5.7; SENP1 FRET inh: -5.5

How did N#Cc1c(N)n(Cc2ccccc2)c(=O)c2cc([N+](=O)[O-])ccc12 do in these assays?
JMJD2C inh: 11.3; Arrestin-AP2 inh: -10.5; FAS-TE inh: 43.5; SENP1 FRET inh: -26.8

What do the screens show for `CC(=O)Nc1ccc(NC(=O)COC(=O)c2cc([N+](=O)[O-])ccc2N2CCOCC2)cc1`?
JMJD2C inh: 0.6; Arrestin-AP2 inh: -4.6; FAS-TE inh: 17.8; SENP1 FRET inh: -2.6

What do the screens show for `CCn1cc(C(=O)NCCN(CC(C)C)CC(C)C)c(=O)c2cc(S(=O)(=O)N3CCOCC3)ccc21`?
JMJD2C inh: -16.3; Arrestin-AP2 inh: 0.8; FAS-TE inh: -0.1; SENP1 FRET inh: -0.3

Results for O=S(=O)(c1ccc(N2CCC(c3ccc(Cl)cc3)=N2)cc1)N(CCO)CCO ?
JMJD2C inh: 1.0; Arrestin-AP2 inh: 22.6; FAS-TE inh: 88.9*; SENP1 FRET inh: -25.8; FAS-TE inh conf: 92.7*

Results for O=C(NCc1cccnc1)c1ccc(COc2ccc(Cl)cc2Cl)o1 ?
JMJD2C inh: -1.4; Arrestin-AP2 inh: 4.6; FAS-TE inh: -2.9; SENP1 FRET inh: 2.1

Results for Cc1ccc(Cn2c(C)nc3ccc([N+](=O)[O-])cc3c2=O)cc1 ?
JMJD2C inh: -3.0; Arrestin-AP2 inh: -7.0; FAS-TE inh: 75.3*; SENP1 FRET inh: 0.8; FAS-TE inh conf: 59.3*

What do the screens show for `C[C@H]1CN([C@@H](C)CO)C(=O)c2cccc(NC(=O)Nc3ccc(C(F)(F)F)cc3)c2O[C@@H]1CN(C)S(=O)(=O)c1ccc(Cl)cc1`?
JMJD2C inh: 18.6; Arrestin-AP2 inh: 1.1; FAS-TE inh: 58.4*; SENP1 FRET inh: 1.4; FAS-TE inh conf: -0.7

How did CCN1C(=O)[C@H]2[C@@H](c3ccc(-c4cccc(Cl)c4)cc3)N[C@@](CC(C)C)(C(=O)OC)[C@H]2C1=O do in these assays?
Arrestin-AP2 inh: 29.1; FAS-TE inh: 51.7*; SENP1 FRET inh: 1.7; FAS-TE inh conf: 15.9

Results for CN(C)CCNc1c(N)c(=O)oc2ccccc12 ?
JMJD2C inh: -18.0; Arrestin-AP2 inh: 3.4; FAS-TE inh: -7.4; SENP1 FRET inh: -1.8

Results for C[C@H](CO)N1C[C@H](C)[C@@H](CN(C)S(=O)(=O)c2ccc(F)cc2)Oc2c(NC(=O)Nc3ccc(C(F)(F)F)cc3)cccc2C1=O ?
JMJD2C inh: -23.9; Arrestin-AP2 inh: -8.2; FAS-TE inh: 50.3*; SENP1 FRET inh: 1.4; FAS-TE inh conf: 46.9

How did Cc1cc(Cl)ccc1-c1nc(NC(C)C)nc2ccsc12 do in these assays?
FAS-TE inh: 16.1; SENP1 FRET inh: -24.5

How did O=S(=O)(N/N=C\c1cccc(F)c1)c1ccccc1 do in these assays?
JMJD2C inh: -3.3; Arrestin-AP2 inh: 28.5; FAS-TE inh: -2.1; SENP1 FRET inh: 2.2

What do the screens show for `COc1ccc(N(C(=O)CCl)C(C(=O)NCCc2ccccc2)c2cccs2)cc1Cl` (stereo not given)?
JMJD2C inh: 10.8; Arrestin-AP2 inh: 14.3; FAS-TE inh: 64.2*; SENP1 FRET inh: 0.7; FAS-TE inh conf: 33.3*

How did O=[N+]([O-])c1ccc(S(=O)(=O)Nc2ccc(-c3ccccc3)cc2)cc1 do in these assays?
FAS-TE inh: 70.2*; SENP1 FRET inh: 1.0; FAS-TE inh conf: 70.2*

Results for O=C(Nc1cccc(S(=O)(=O)NC2=NCCCCC2)c1)c1cc(-c2ccccc2)nc2ccccc12 ?
JMJD2C inh: -0.9; Arrestin-AP2 inh: -2.1; FAS-TE inh: 36.6; SENP1 FRET inh: -3.1

What do the screens show for `Cc1ccc(-n2c(SCC(=O)N/N=C/c3c(C)nn(-c4ccccc4)c3C)nc3ccccc3c2=O)cc1`?
JMJD2C inh: -10.7; Arrestin-AP2 inh: -4.7; FAS-TE inh: -1.0; SENP1 FRET inh: 1.3

How did CC(C)(C)c1ccc(OCCSc2nc3ccccc3n2CC(=O)O)cc1 do in these assays?
JMJD2C inh: -0.3; Arrestin-AP2 inh: -5.4; FAS-TE inh: 77.7*; SENP1 FRET inh: 0.7; FAS-TE inh conf: 86.9*

How did CCOC(=O)c1c(-c2cccs2)csc1NC(C)=O do in these assays?
JMJD2C inh: -1.4; Arrestin-AP2 inh: 12.7; FAS-TE inh: 8.6; SENP1 FRET inh: -3.0

Results for O=C(N/N=C/c1ccc(Br)o1)/C(=C/c1ccc([N+](=O)[O-])cc1)NC(=O)c1ccccc1 ?
JMJD2C inh: 3.5; Arrestin-AP2 inh: 10.4; FAS-TE inh: 57.8*; SENP1 FRET inh: 4.6; FAS-TE inh conf: 31.6*

Results for CC(=O)Nc1ccc(NC(=O)CSc2ncnc3sc(C)c(C)c23)cc1 ?
JMJD2C inh: 2.1; Arrestin-AP2 inh: 14.8; FAS-TE inh: 4.7; SENP1 FRET inh: -0.6

What do the screens show for `CCOc1ccc(CCNC(=O)COC(=O)c2cc([N+](=O)[O-])ccc2N2CCOCC2)cc1OCC`?
JMJD2C inh: -10.0; Arrestin-AP2 inh: 4.9; FAS-TE inh: 52.7*; SENP1 FRET inh: 0.4; FAS-TE inh conf: 56.6*

What do the screens show for `O=C(/C=C/c1cccs1)N1CCC2(CC1)Oc1ccc(Cl)cc1C(=O)C21CC(c2ccccc2)=NO1` (stereo not given)?
JMJD2C inh: 0.1; Arrestin-AP2 inh: 8.8; FAS-TE inh: 73.3*; SENP1 FRET inh: -1.4; FAS-TE inh conf: 10.1

Results for O=C(O)c1cccc(Cn2c(Cl)c(/C=N/NC(=O)c3ccccc3O)sc2=O)c1 ?
JMJD2C inh: 3.2; Arrestin-AP2 inh: 18.9; FAS-TE inh: -5.2; SENP1 FRET inh: -5.4
